# Test results from article PMC7740640 (Xenobiotica; the fate of foreign compounds in biological …, 2020).
# Values joined by “and” are separate entries in the source; they are usually repeats but may differ in a detail not shown here. Equal values may be shown once.
# What was measured:
# Assay type in all cases: in vitro ADME
# [1] = molecular target: T1, CYP2B6 (Homo sapiens, UniProt P20813); test: C152 metabolism; conditions: for Specific rate: CYP2B6
# T1 sequence (P20813 1-491): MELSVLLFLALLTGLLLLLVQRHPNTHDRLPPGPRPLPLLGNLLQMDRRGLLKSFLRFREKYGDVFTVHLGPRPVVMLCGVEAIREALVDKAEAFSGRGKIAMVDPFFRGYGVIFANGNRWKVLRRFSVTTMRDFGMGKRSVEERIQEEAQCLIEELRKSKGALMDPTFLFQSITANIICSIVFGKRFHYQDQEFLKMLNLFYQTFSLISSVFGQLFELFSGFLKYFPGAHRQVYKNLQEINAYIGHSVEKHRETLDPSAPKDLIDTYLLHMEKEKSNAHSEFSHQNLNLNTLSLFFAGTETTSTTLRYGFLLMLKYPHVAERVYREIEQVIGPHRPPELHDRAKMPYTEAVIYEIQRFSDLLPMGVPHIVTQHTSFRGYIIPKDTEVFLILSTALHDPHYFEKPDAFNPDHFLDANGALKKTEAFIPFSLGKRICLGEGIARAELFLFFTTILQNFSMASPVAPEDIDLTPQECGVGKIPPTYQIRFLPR
# Summary of the method: (§1)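 Human P450s in Supersomes that co-express human CPR and cytochrome b5. Reaction in 0.1 M Na-HEPES pH 7.4 with 60 mM KCl, stirred at 30 °C. C152 0.1–30 μM added from acetone stock; 200 μM NADPH starts it. Fluorescence rise read at 500 nm (isosbestic, mono-demethylation step). Rate is the linear slope over 3–5 min, scaled by the C151–C152 fluorescence difference. Michaelis–Menten or Hill fit, Vmax per P450, 2–6 runs; rate at 30 μM computed from fit.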
# [2] = molecular target: T2, CYP2C9 (Homo sapiens, UniProt P11712); test: C152 metabolism; conditions: for Specific rate: CYP2C9
# Summary of the method: as §1
# [3] = molecular target: T3, CYP3A4 (Homo sapiens, UniProt P08684); test: C152 metabolism; conditions: for Specific rate: CYP3A4
# Summary of the method: as §1
# [4] = molecular target: CYP2A6 (Homo sapiens, UniProt P11509); test: C152 metabolism by Supersomes containing CYP2A6; conditions: recombinant CYP2A6 Supersomes
# [5] = molecular target: CYP2D6 (Homo sapiens, UniProt P10635); test: C152 metabolism by Supersomes containing CYP2D6; conditions: recombinant CYP2D6 Supersomes
# [6] = molecular target: CYP2E1 (Homo sapiens, UniProt P05181); test: C152 metabolism by Supersomes containing CYP2E1; conditions: recombinant CYP2E1 Supersomes
# [7] = molecular target: T1, CYP2B6; test: Formation of C151 from C152; conditions: SS(2B6)
# Summary of the method: (§2)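 Probes hold 5–20 pmol P450 in 0.1 M Na-HEPES pH 7.4 with 60 mM KCl. C152 added from 0.5 or 4 mM acetone stock; reaction started with 500 μM NADPH (final), run 5 min at 30 °C with shaking. Quenched with isopropanol containing phenacetin internal standard, then centrifuged. C151 quantified by reverse-phase LC with ESI-positive MRM MS/MS (m/z 230.16→157.2). Michaelis–Menten or Hill fit; normalized per P450 (Supersomes) or CPR (HLM).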
# [8] = molecular target: T4, CYP2C19 (Homo sapiens, UniProt P33261); test: Formation of C151 from C152; conditions: SS(2C19)
# Summary of the method: as §2
# [9] = molecular target: T3, CYP3A4; test: Formation of C151 from C152; conditions: SS(3A4)
# Summary of the method: as §2
# [10] = molecular target: T5, CYP2C8 (Homo sapiens, UniProt P10632); test: Projected involvement in C152 metabolism in HLM
# T5 sequence (P10632 1-490): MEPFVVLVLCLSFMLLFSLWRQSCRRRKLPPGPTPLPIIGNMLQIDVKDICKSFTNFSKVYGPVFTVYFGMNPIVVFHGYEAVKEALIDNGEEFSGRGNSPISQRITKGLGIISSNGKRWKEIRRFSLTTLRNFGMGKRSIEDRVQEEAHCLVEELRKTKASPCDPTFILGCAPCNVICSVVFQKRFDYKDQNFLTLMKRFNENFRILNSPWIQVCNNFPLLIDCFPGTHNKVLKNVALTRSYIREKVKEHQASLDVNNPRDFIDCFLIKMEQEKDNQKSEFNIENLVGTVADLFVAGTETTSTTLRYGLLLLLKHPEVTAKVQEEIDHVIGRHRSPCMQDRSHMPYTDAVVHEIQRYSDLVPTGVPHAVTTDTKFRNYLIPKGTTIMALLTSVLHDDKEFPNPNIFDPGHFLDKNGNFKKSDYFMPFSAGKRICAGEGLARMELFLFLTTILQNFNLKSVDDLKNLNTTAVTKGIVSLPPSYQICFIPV
# [11] = molecular target: T2, CYP2C9; test: Projected involvement in C152 metabolism in HLM
# Summary of the method: (§3)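 Calculated values, no new incubations. Each of seven C152-metabolizing P450s has a fractional content in the pooled HLM P450 pool (LC-MS/MS MRM). That fraction is multiplied by its Supersome Vmax (saturation) or by its rate at 30 μM C152 from Hill or Michaelis–Menten parameters. Expected participation (% TNR) is each normalized rate divided by the sum of all seven.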
# [12] = molecular target: T4, CYP2C19; test: Projected involvement in C152 metabolism in HLM
# Summary of the method: as §3
# [13] = at 30 μM C152, calculated from fit parameters
# [14] = at saturation (Vmax in Supersomes)
# [15] = C151 formed over total C152 metabolized
# [16] = mol C151 formed per mol P450 per min
# [17] = read-out: KM or S50 (Formation of C151, LC-MS), Michaelis-Menten fit
# [18] = at saturation of all P450 species
# [19] = at saturation of all P450 species, % TNR
# T4 sequence (P33261 whole entry): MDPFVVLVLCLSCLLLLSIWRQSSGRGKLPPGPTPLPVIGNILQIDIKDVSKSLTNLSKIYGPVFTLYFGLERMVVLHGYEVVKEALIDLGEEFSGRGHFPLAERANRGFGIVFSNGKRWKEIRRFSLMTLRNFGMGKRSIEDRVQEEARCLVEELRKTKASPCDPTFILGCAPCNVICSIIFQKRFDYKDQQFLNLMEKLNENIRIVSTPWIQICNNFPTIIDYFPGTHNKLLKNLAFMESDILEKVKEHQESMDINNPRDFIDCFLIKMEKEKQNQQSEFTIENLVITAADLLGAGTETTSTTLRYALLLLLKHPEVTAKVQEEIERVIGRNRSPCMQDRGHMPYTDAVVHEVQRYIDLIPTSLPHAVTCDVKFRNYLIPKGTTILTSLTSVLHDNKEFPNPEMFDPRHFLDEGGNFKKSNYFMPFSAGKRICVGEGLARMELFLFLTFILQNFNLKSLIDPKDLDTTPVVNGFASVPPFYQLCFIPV
# T3 sequence (P08684 2-503 limits assumed): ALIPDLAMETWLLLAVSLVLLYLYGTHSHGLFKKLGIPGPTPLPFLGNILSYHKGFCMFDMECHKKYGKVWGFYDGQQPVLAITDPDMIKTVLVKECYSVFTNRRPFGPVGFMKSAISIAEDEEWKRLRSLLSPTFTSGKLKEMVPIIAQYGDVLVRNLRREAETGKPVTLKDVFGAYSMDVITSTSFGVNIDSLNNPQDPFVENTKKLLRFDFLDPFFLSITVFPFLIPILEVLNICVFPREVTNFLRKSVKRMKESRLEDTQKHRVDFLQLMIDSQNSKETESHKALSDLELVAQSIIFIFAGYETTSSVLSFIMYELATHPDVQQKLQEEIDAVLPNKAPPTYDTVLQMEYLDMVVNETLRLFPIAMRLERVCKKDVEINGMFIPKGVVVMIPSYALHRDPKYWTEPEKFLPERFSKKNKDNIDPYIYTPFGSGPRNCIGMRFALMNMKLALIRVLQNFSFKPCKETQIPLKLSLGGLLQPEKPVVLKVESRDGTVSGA
# T2 sequence (P11712 whole entry): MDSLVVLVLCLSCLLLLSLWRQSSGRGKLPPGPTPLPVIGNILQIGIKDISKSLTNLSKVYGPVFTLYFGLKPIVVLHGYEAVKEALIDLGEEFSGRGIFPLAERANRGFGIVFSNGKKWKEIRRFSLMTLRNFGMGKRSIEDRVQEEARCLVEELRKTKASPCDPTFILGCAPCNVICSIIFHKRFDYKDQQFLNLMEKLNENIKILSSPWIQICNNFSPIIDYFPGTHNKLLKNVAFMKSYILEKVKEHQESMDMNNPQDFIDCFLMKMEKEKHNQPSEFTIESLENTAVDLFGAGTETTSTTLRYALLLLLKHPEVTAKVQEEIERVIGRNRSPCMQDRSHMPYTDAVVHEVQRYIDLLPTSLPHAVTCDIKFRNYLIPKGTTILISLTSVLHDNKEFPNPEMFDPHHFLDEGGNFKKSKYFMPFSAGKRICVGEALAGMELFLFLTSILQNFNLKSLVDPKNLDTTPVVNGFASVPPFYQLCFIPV
# Chain of CYP2D6 (P10635 whole entry): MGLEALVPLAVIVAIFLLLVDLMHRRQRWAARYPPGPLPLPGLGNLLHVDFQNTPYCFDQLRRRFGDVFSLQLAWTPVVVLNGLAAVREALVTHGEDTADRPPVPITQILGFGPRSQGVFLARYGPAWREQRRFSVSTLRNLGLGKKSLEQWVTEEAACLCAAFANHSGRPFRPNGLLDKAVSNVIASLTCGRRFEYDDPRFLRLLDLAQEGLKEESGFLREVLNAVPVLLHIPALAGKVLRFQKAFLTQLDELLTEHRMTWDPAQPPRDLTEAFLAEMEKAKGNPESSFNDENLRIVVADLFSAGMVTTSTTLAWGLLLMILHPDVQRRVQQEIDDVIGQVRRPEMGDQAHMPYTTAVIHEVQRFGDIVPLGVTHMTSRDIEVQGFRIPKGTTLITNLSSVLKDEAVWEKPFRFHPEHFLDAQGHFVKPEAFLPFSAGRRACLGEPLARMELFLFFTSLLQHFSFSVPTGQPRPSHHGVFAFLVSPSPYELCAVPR
# Chain of CYP2E1 (P05181 whole entry): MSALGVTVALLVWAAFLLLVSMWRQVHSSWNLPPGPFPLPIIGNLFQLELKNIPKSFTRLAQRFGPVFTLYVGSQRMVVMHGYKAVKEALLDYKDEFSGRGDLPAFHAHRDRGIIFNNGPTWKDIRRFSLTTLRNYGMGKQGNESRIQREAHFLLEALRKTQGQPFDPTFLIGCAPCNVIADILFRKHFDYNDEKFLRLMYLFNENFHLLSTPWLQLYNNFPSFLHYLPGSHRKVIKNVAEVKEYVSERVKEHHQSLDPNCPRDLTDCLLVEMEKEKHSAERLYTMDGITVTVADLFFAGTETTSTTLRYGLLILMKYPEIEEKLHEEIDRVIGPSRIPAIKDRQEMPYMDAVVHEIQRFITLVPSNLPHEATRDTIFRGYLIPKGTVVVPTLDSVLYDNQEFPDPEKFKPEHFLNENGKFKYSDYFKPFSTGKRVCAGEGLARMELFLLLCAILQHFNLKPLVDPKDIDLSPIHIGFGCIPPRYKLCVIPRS
# Chain of CYP2A6 (P11509 whole entry): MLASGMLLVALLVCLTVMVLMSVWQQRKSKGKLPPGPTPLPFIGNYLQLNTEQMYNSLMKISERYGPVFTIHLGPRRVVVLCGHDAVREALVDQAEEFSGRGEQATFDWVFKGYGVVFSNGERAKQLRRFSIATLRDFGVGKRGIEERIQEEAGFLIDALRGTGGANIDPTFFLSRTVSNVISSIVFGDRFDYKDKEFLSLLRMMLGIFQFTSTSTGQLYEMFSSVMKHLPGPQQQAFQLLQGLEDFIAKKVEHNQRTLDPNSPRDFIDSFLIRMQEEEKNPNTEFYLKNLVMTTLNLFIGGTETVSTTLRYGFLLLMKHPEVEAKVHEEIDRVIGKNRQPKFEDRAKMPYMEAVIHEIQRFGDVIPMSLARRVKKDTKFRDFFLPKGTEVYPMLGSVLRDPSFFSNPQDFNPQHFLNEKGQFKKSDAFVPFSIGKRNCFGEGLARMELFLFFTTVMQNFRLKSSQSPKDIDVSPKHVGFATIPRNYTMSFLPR
structure (smiles),measurement,setting,value
"CN(C)c1ccc2c(C(F)(F)F)cc(=O)oc2c1 [C152, 7-Dimethylamino-4-trifluromethylcoumarin]",Specific rate,[1]; [13],46.6 min⁻¹
same,Specific rate,[1]; [14],49.3 min⁻¹
same,"Vmax (C152 metabolism, fluorimetric assay)","[1]; SS(2B6), mol C152 per mol P450 per min",49 ± 11 min⁻¹
same,"Fraction of C151 formed, Fluorimetry","[1]; SS(2B6), scanning fluorimetry with PCA",7.3±3.4%
same,Km,"[1]; read-out: KM or S50 (C152 metabolism, fluorimetric assay), SS(2B6), Michaelis-Menten fit, 30 °C, pH 7.4",1.8 ± 0.2 µM
same,Specific rate,[2]; [13],2.0 min⁻¹
same,Specific rate,[2]; [14],3.9 min⁻¹
same,"Vmax (C152 metabolism, fluorimetric assay)","[2]; SS(2C9), mol C152 per mol P450 per min",3.9 ± 1.2 min⁻¹
same,Km,"[2]; read-out: KM or S50 (C152 metabolism, fluorimetric assay), SS(2C9), Michaelis-Menten fit, 30 °C, pH 7.4",29 ± 8 µM
same,Specific rate,[3]; [13],16.5 min⁻¹
same,Specific rate,[3]; [14],17.3 min⁻¹
same,"N, Hill coefficient (C152 metabolism, fluorimetric assay)",[3]; SS(3A4),1.6±0.2
same,"Vmax (C152 metabolism, fluorimetric assay)","[3]; SS(3A4), mol C152 per mol P450 per min",17 ± 3 min⁻¹
same,"Fraction of C151 formed, Fluorimetry","[3]; SS(3A4), scanning fluorimetry with PCA",2.5±0.3%
same,Km,"[3]; read-out: KM or S50 (C152 metabolism, fluorimetric assay), SS(3A4), Hill fit (S50), 30 °C, pH 7.4",4.5 ± 1.2 µM
same,activity with C152,[4],no detectable activity
same,activity with C152,[5],no detectable activity
same,activity with C152,[6],no detectable activity
same,"Fraction of C151 formed, LC-MS",[7]; [15],4% and 4.0±0.8%
same,"Vmax (Formation of C151, LC-MS)",[7]; [16],1.8 ± 0.4 min⁻¹
same,Km,[7]; [17],1 ± 0.4 µM
same,"Fraction of C151 formed, LC-MS",[8]; [15],5.6±0.4%
same,"Vmax (Formation of C151, LC-MS)",[8]; [16],0.43 ± 0.03 min⁻¹
same,Km,[8]; [17],6.7 ± 1.5 µM
same,"N, Hill coefficient (Formation of C151, LC-MS)",[9],1.4±0.4
same,"Fraction of C151 formed, LC-MS",[9]; [15],5.4±2.4%
same,"Vmax (Formation of C151, LC-MS)",[9]; [16],0.94 ± 0.41 min⁻¹
same,Km,"[9]; read-out: KM or S50 (Formation of C151, LC-MS), Hill fit (S50)",6.4 ± 1.1 µM
same,Normalized rate,[10]; at 30 μM C152,0.020 min⁻¹
same,Expected participation,"[10]; at 30 μM C152, % TNR",0.16%
same,Normalized rate,[10]; [18],0.022 min⁻¹
same,Expected participation,[10]; [19],0.17%
same,Normalized rate,[11]; at 30 μM C152,0.496 min⁻¹
same,Expected participation,"[11]; at 30 μM C152, % TNR",4% and 4.08%
same,Normalized rate,[11]; [18],0.981 min⁻¹
same,Normalized rate,[12]; at 30 μM C152,0.026 min⁻¹
same,Expected participation,"[12]; at 30 μM C152, % TNR",0.2% and 0.22%
same,Normalized rate,[12]; [18],0.031 min⁻¹
same,Expected participation,[12]; [19],0.24%
